The text below walks through data of ChEMBL document CHEMBL2375256, “Functionalized indoleamines as potent, drug-like inhibitors of isoprenylcysteine carboxyl methyltransferase (Icmt)” (Eur J Med Chem, 2013).

In brackets after ≈: the same amount, converted by molar mass.

One data set relates to PC-3. Description: Antiproliferative activity against human PC3 cells after 72 hrs […]. In kind it is functional, cell-based. The following applies: PC-3, 72 h.
Another data set has as its system HepG2. Briefly: Antiproliferative activity against human HepG2 cells after 72 hrs […]. The following applies: HepG2, 72 h. It is filed as functional, cell-based.
Data set [1] in a line: Half life in rat liver microsomes at 3 uM. It is filed as ADME, Microsome. In a few lines:
(§1)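 Compound at 3 µM was incubated with pooled male rat liver microsomes (0.3 mg protein/mL) in 0.1 M phosphate buffer pH 7.4 with 1 mM EDTA. The reaction was started with NADPH (1 mM final) at 37 °C and sampled at 0, 5, 15, 30 and 45 min.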
(In general: Liver microsomes are vesicles of endoplasmic reticulum, rich in cytochrome P450 enzymes.)

A further data set has as its system MDA-MB-231. Description: Antiproliferative activity against human MDA-MB-231 cells after 72 hrs […]. The following applies: MDA-MB-231, 72 h. It is filed as functional, cell-based.
Another data set concerns IMR-90. Briefly: Antiproliferative activity against human IMR90 cells after 72 hrs […]. The following applies: IMR-90, 72 h. It is filed as cell-based.
A short description of data set [2]: Aqueous solubility of the compound at pH 7.4 after 24 hrs agitation. It is filed as physicochemical.
Data set [3] is described as follows: Intrinsic clearance in rat liver microsomes at 3 uM. The following applies: read-out: CLH. It is filed as ADME, Microsome. In a few lines: as §1
For data set [4], the target named is Protein-S-isoprenylcysteine O-methyltransferase (Homo sapiens, UniProt O60725). Description: Inhibition of recombinant Icmt (unknown origin) expressed in Sf9 cells assessed as transfer of methyl group from [3H]-S-adenosylmethionine to [3H]-biotin-S-farnesyl-L-cysteine after 30 mins. Put shortly: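 Icmt membrane protein was diluted to 0.03 mg/mL in 70 mM HEPES, 100 mM NaCl, 5 mM MgCl2, 3 mM DTT, pH 7.5, and preincubated with inhibitor. The reaction was started with a mix of BFC, SAM and [3H]SAM and run 30 min at 37 °C. It was quenched with excess SAM, captured on streptavidin SPA beads overnight at ambient temperature, and counted. IC50 was taken from % activity versus log concentration, with two independent determinations.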
Protein-S-isoprenylcysteine O-methyltransferase, sequence (O60725 whole entry): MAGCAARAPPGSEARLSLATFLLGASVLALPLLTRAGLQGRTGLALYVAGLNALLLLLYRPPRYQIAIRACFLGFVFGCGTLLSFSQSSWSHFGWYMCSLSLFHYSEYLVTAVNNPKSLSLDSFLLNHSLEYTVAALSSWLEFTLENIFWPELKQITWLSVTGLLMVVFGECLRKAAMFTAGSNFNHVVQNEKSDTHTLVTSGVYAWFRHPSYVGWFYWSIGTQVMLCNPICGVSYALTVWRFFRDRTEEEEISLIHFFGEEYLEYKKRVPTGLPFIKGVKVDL

A further data set relates to MIA PaCa-2. Description: Antiproliferative activity against human MIAPaCa2 cells after 72 hrs by MTT assay. In kind it is functional, cell-based. The following applies: MIA PaCa-2, 72 h. In general terms: Tetrazolium dyes change colour on reduction, which living cells bring about.

Turning to `CCCCCCCCn1cc(CN(CC)CC)c2cc(-c3cccc(C)c3)ccc21`, the IC50 – broadly, the concentration that inhibits the measured activity by half – in the data set on PC-3 amounted to 6.31 µM; in the data set on HepG2, 4.9 µM; in the data set on MDA-MB-231, 5.14 µM; in the data set with IMR-90, 5.26 µM. In addition, the half-life (in general, how long it takes for the measured level to halve) at 3 µM in [1] came to 26.9 min. The amount in solution in data set [2] (solubility at 24 h) came to 1.1 µM (≈ 0.445 µg/mL). In data set [3], the microsomal CLint at 3 µM was found to be 85.8 µL/min/mg.

For the compound `CCCCCCCCn1cc(CN(CC)CC)c2cc(-c3cccnc3)ccc21`, the IC50 was 5.84 µM with PC-3, 5.5 µM in the data set on MDA-MB-231 and 5.52 µM in the data set with IMR-90.

Consider `CCCCCCCCn1cc(CN(CC)CC)c2cc(-c3ccc(C#N)cc3)ccc21`, for which the IC50 amounted to 6.11 µM in the data set with PC-3 and 10.8 µM with MDA-MB-231.

As to `CCCCCCCCn1cc(CN(CC)CC)c2cc(F)ccc21`, the results for the IC50 (in the data set with MDA-MB-231; in data set [4]) were 7.36 µM and 4.42 µM, respectively.

For `CCCCCCCCn1cc(CN(CC)CC)c2c(F)cccc21`, the IC50 in the data set with MDA-MB-231 amounted to 7.5 µM.

Consider `CCCCCCCCn1cc(CN(CC)CC)c2cc(-c3ccc(S(C)(=O)=O)cc3)ccc21`, for which the results for the IC50 in the data set with PC-3 and in the data set on MDA-MB-231 were 4.74 µM and 5.56 µM, respectively.

Regarding `CCCCCCCCn1cc(CN(CC)CC)c2cc(-c3cnc(C#N)nc3)ccc21`, the concentration for half-maximal inhibition (IC50) stood at 5.74 µM in the data set with PC-3 and 3.85 µM in the data set on MDA-MB-231.

On to `CCCCCCCCn1cc(CN(CC)CC)c2cc(-c3ccc(N(C)C)nc3)ccc21`, for which the IC50 in the data set on PC-3 stood at 1.92 µM; in the data set on MDA-MB-231 it was 2.52 µM; in data set [4], 1.63 µM.

Turning to `CCCCCCCCn1cc(CC(N)=O)c2cc(-c3cccc(C)c3)ccc21`, the 50% inhibitory concentration (IC50) is 21.3 µM in the data set with PC-3, 19.3 µM in the data set with HepG2 and 22.1 µM with MDA-MB-231. In data set [1], this compound showed a half-life at 3 µM of 44.8 min. Further, in [3], the microsomal CLint at 3 µM turned out to be 53.6 µL/min/mg.

For `CCCCCCCCn1cc(CN(CC)CC)c2cc(-c3cccc(O)c3)ccc21`, the figures for the IC50 with PC-3 and with MDA-MB-231 were 14.9 µM and 18.1 µM, respectively.

With `CCCCCCCCn1cc(CN(CC)CC)c2cc(-c3ccc(S(=O)(=O)NC)cc3)ccc21`, it took 10.2 µM to reach half-maximal inhibition with MDA-MB-231 (IC50).

Turning to `CCCCCCCCn1cc(CN(CC)CC)c2cccc(F)c21`, in the data set with MDA-MB-231, the IC50 came to 8.87 µM.

Regarding `CCCCCCCCn1cc(CN(CC)CC)c2cc(-c3cnc(N)nc3)ccc21`, the IC50 was 1.6 µM in the data set on MIA PaCa-2; 2.55 µM with PC-3; 1.65 µM in the data set with HepG2; 2.48 µM with MDA-MB-231; 2.65 µM in the data set on IMR-90. For the same compound, in [1], the half-life at 3 µM came out at 11.3 min. For the same compound, the microsomal CLint at 3 µM in [3] is 204 µL/min/mg.

With `CCCCCCCCn1cc(CN(CC)CC)c2cc(-c3cncnc3)ccc21`, the results for the IC50 in the data set with PC-3, in the data set with MDA-MB-231 and with IMR-90 were 8.47 µM, 11.1 µM and 9.84 µM, respectively.

As to `CCCCCCCCn1cc(CN(CC)CC)c2cc(-c3ccncc3F)ccc21`, the IC50 in the data set on PC-3 came out at 5.88 µM; with MDA-MB-231, 5.14 µM; in data set [4], 0.96 µM.

Turning to `CCCCCCCCn1cc(CN(CC)CC)c2ccc(F)cc21`, the IC50 in the data set with MDA-MB-231 was 9.14 µM; in data set [4] it was 2.22 µM.
